Hits are enriched below; roughly 1.8% of the tested compounds scored in any of these assays.
MT1-MMP act inh – MT1-MMP (human) activation inhibition. GFP/RFP ratio change, % at 20 µM. HT1080 RFP-PRO-GFP cells, GFP/RFP ratio fluorescence, overnight; percent of plate control window, DMSO zero. 360,000 tested, 0.061% active. AID 651647. P50281;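 active = GFP/RFP ratio change of at least 30% with cell ATP level not reduced by more than half and red fluorescence within 50% of control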
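Assay system – RFP-PRO-GFP reporter HT1080 cells · Compound dosing – single dose of 20 µM compound, 1% DMSO final · Incubation – overnight compound exposure at 37 °C · Measure – GFP/RFP fluorescence ratio · Benchmarks – DMSO wells and RFP-L50D-GFP cells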
PABP polyA inh – PABP-poly(A) binding inhibition; PABP-poly(A) RNA binding, fluorescence polarization; 290,000 tested, 1% active; calls only at 35 µM;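 note: calls also rest on retests at 20 µM and on dose response follow-up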
PABP1 MLLE inh – inhibitors of microRNA-mediated deadenylation, human PABP1 MLLE binding; GST-MLLE / FITC-PAM2 fluorescence polarization; inhibition, % at 20 µM; 360,000 tested, 0.36% active; AID 588489; in the data active = inhibition above about 35%, passing the limit was not always enough;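 note: plate controls were DMSO wells with GST-MLLE for no effect and wells lacking GST-MLLE protein for full effect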
eIF4H inh – inhibitors of RNA binding by human eIF4H; inhibition, % at 35 µM; Q15056; 290,000 tested, 0.94% active; eIF4H fluorescence polarization binding assay;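 note: calls also rest on retests at 20 µM and on dose response follow-up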
SKN-1 inh – blocks SKN-1 activity in C. elegans; C. elegans VP596 Pgst-4::GFP/RFP ratio, acrylamide-induced, 24 h; inhibition, % at 21.8 µM; 360,000 tested, 0.49% active; AID 624304;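 active = interference check ratio from 0.5 to 1.5 plus GFP to RFP signal ratio inhibition reaching or exceeding a fixed threshold, cut at about 30% in these data, passing the limit was not always enough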
* hit, by the source's call; ! = not active in a repeat. Unless noted, the rule behind the calls is not given here.

Cc1cccc(CN2CCc3c([nH]c4ccccc34)C2CC(C)C)n1 (stereo unspecified) was read as MT1-MMP act inh -1, PABP polyA inh inactive, PABP1 MLLE inh -8, eIF4H inh 8 and SKN-1 inh -16.
COc1ccccc1C(=O)NCC(=O)OCc1nnc(-c2ccccc2)o1 was read as MT1-MMP act inh -2, PABP1 MLLE inh -19 and SKN-1 inh -5.
For Nc1c(C(=O)NCc2ccco2)sc2nc3c(cc12)C(=O)CCC3 the results were MT1-MMP act inh 8, PABP polyA inh active, PABP1 MLLE inh 14, eIF4H inh 89* and SKN-1 inh 2.
O=S(=O)(Nc1cccc(C(F)(F)F)c1)c1cnc[nH]1 was read as MT1-MMP act inh 15, PABP polyA inh inactive, PABP1 MLLE inh -3, eIF4H inh 4 and SKN-1 inh -2.
O=C(NC1=NCCS1)c1ccccc1Cl was read as MT1-MMP act inh -2, PABP polyA inh inactive, PABP1 MLLE inh 9, eIF4H inh 7 and SKN-1 inh 17.
Screening C=CCOC(=O)/C(=C/c1ccco1)NC(=O)/C=C/c1ccccc1 returned MT1-MMP act inh 0, PABP polyA inh inactive, PABP1 MLLE inh -9, eIF4H inh -2 and SKN-1 inh -6.
CC1CCc2c(sc(NC(=O)CCC(=O)O)c2C(=O)NC2CC2)C1 (stereo unspecified) was read as MT1-MMP act inh 1, PABP polyA inh inactive, PABP1 MLLE inh 40*, eIF4H inh -8 and SKN-1 inh -3.
`O=C(CSc1ccccc1F)NNC(=O)c1ccncc1` gave MT1-MMP act inh -1, PABP1 MLLE inh 18 and SKN-1 inh 20.
Screening COC(=O)c1[nH]c2ccc(Br)cc2c1NC(=O)CN1CCN(C2CCCCC2)CC1 returned MT1-MMP act inh 3, PABP polyA inh active, PABP1 MLLE inh -112, eIF4H inh -12 and SKN-1 inh 10.
For O=C(CCS(=O)(=O)c1ccc(Br)cc1)NCc1ccco1 the results were MT1-MMP act inh -5, PABP polyA inh inactive, PABP1 MLLE inh -7, eIF4H inh 81* and SKN-1 inh -11.
Screening CCc1nc2ccc(C(=O)NCCCn3ccnc3)cn2c1N(C)C(=O)C1CCCCC1 returned MT1-MMP act inh 4, PABP1 MLLE inh 4 and SKN-1 inh 27.
Screening Cc1ccc(S(=O)(=O)N2CCCCC2)cc1NC(=O)c1ccco1 returned MT1-MMP act inh 2, PABP1 MLLE inh -5 and SKN-1 inh 26.
Screening CCc1ccccc1OCC(=O)N1CCN(c2ncccn2)CC1 returned MT1-MMP act inh 2, PABP1 MLLE inh -1 and SKN-1 inh 8.
COc1cccc(CN(C)CC(=O)Nc2ccccc2C(=O)NC2CC2)c1 was read as MT1-MMP act inh -2, PABP1 MLLE inh 89* and SKN-1 inh -4.
O=C(/C=C/Nc1cccc(F)c1)c1ccco1 was read as MT1-MMP act inh 2, PABP polyA inh inactive, PABP1 MLLE inh 8, eIF4H inh -6 and SKN-1 inh 35.
For N#C/C(=C/c1ccccc1OCc1ccc(F)cc1)c1ccc(C(=O)O)cc1 the results were MT1-MMP act inh -4, PABP polyA inh active, PABP1 MLLE inh -89, eIF4H inh 17 and SKN-1 inh 3.
For CCOC(=O)CN(C(=O)CNC(=O)c1cccs1)C(C(=O)NC1CCCCC1)c1cccs1 (stereo unspecified) the results were MT1-MMP act inh 3, PABP polyA inh inactive, PABP1 MLLE inh 0, eIF4H inh -2 and SKN-1 inh 46*.
Screening COc1ccc(CCNCC(=O)Nc2ccc(C)c(S(=O)(=O)N(C)C)c2)cc1 returned MT1-MMP act inh 1, PABP polyA inh active, PABP1 MLLE inh -3, eIF4H inh active and SKN-1 inh 0.
Screening O=C(NCCc1ccccc1F)C1CCC(=O)N(CCCN2CCCC2=O)C1 (stereo unspecified) returned MT1-MMP act inh -1, PABP polyA inh inactive, PABP1 MLLE inh -2, eIF4H inh 2 and SKN-1 inh -3.
C=CCn1c(SC(F)F)nc2scc(-c3ccco3)c2c1=O was read as MT1-MMP act inh 9, PABP polyA inh inactive, PABP1 MLLE inh -5, eIF4H inh -11 and SKN-1 inh 21.
Screening O=C(/C=C/c1ccc(F)cc1)c1cc(Br)ccc1O returned MT1-MMP act inh 7, PABP polyA inh inactive, PABP1 MLLE inh 0, eIF4H inh -6 and SKN-1 inh 20.
`Cn1c(=O)c2c(ncn2CC(=O)N/N=C/C=C/c2ccco2)n(C)c1=O` gave MT1-MMP act inh -2, PABP polyA inh active, PABP1 MLLE inh -1, eIF4H inh 99* and SKN-1 inh 7.
O=C(OCc1cn([C@H]2CN(Cc3cccs3)[C@@H](c3ccc(Cl)cc3)C[C@@H]2O)nn1)c1ccccc1 was read as MT1-MMP act inh 1, PABP1 MLLE inh 0 and SKN-1 inh -4.
CCOC(=O)CSc1nc2ccsc2c(=O)[nH]1 was read as MT1-MMP act inh -3, PABP polyA inh active, PABP1 MLLE inh -11, eIF4H inh 86 and SKN-1 inh 6.
`CSc1nsc(/C=C/Nc2ccc(Cl)cc2)c1C#N` gave MT1-MMP act inh -53, PABP polyA inh inactive, PABP1 MLLE inh -34, eIF4H inh -6 and SKN-1 inh 14.
N#C/C(=C/c1ccccc1[N+](=O)[O-])C(=O)NCc1ccco1 was read as MT1-MMP act inh -14, PABP polyA inh active, PABP1 MLLE inh 20, eIF4H inh 63* and SKN-1 inh 18.
For CCOC(=O)C1=C(Nc2ccccc2)CC(C)(O)C(C(=O)OCC)C1c1ccc(Cl)cc1 (stereo unspecified) the results were MT1-MMP act inh -2, PABP polyA inh inactive, PABP1 MLLE inh -1, eIF4H inh -7 and SKN-1 inh 44*!.
Screening CCOC(=O)c1c(-c2ccco2)csc1NC(=O)CSc1nnc(N)s1 returned MT1-MMP act inh 1, PABP polyA inh inactive, PABP1 MLLE inh -8, eIF4H inh 54* and SKN-1 inh 15.
Screening Cc1cc(-c2csc(N)n2)c(C)n1C returned MT1-MMP act inh -1, PABP polyA inh active, PABP1 MLLE inh 22, eIF4H inh 118* and SKN-1 inh 15.
`O=c1c2ccccc2n2c(-c3ccc(F)cc3)nnc2n1Cc1ccccc1` gave MT1-MMP act inh 3, PABP polyA inh active, PABP1 MLLE inh -15, eIF4H inh 53* and SKN-1 inh 6.
Nc1cc(Nc2ccc(Br)cc2)nc(N)n1 was read as MT1-MMP act inh 0, PABP polyA inh inactive, PABP1 MLLE inh 43*, eIF4H inh 49 and SKN-1 inh 7.
Screening O=C(N/N=C/c1ccc([N+](=O)[O-])cc1)c1cc2ccccc2o1 returned MT1-MMP act inh 5, PABP polyA inh inactive, PABP1 MLLE inh 12, eIF4H inh -4 and SKN-1 inh -2.
Screening COC(=O)[C@]12CCCCC=C1N(Cc1cccc3ccccc13)C(=O)[C@H](CC(=O)NCC13CC4CC(CC(C4)C1)C3)C2 returned MT1-MMP act inh -14 and SKN-1 inh 1.

Assay outcomes as filed in PubChem.
